Test results from ChEMBL document CHEMBL1143056, “Enhanced substituted resorcinol hydrophobicity augments tyrosinase inhibition potency” (J Med Chem, 2007).

Legend:
[1] = target: T1, Tyrosinase (Agaricus bisporus) (UniProt O42713); test: Inhibition of mushroom tyrosinase at 0.3 uM for 10 min pre-incubated before addition of tyrosine
T1 sequence (whole entry): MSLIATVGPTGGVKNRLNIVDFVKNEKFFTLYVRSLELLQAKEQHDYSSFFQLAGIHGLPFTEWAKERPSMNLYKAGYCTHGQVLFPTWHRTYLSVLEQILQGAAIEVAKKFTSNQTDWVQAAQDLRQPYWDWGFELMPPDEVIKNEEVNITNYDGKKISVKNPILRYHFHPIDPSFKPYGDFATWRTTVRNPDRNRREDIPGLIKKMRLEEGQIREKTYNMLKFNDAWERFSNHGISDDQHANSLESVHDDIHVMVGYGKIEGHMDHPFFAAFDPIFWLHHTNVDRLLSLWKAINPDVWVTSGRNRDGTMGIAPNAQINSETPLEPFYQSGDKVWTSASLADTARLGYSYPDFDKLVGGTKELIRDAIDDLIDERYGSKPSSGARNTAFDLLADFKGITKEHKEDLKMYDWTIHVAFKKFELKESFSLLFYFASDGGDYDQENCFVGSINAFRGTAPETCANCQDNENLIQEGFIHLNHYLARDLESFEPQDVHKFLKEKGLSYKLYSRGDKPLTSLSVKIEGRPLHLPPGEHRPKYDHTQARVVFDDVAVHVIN

[2] = target: T1, Tyrosinase (Agaricus bisporus); test: Inhibition of mushroom tyrosinase at 0.3 uM for 10 min pre-incubated before addition of 3.75 mM tyrosine
Tyrosinase = target: T2, Tyrosinase (Agaricus bisporus, UniProt O42713); test: Inhibition of mushroom tyrosinase
T2 sequence (O42713 whole entry): T1 sequence (whole entry)
In short: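 Wells held 50 mM potassium phosphate pH 6.5, tyrosinase at 50 units/mL final and inhibitor in absolute ethanol (5-100 µM final). After 10 min at 25 °C, L-tyrosine was added to 1 mM. Absorbance at 450 nm was read every 5 min against an ethanol-only control. IC50 was taken from the linear zone at 20 min.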

[3] = target: T1, Tyrosinase (Agaricus bisporus); test: Inhibition of mushroom tyrosinase at 0.3 uM for 10 min preincubated before addition of 1 mM tyrosine
[4] = target: T1, Tyrosinase (Agaricus bisporus); test: Inhibition of mushroom tyrosinase at 10 uM for 10 min pre-incubated before addition of tyrosine

CCC(C)(C)C(OC(=O)CCc1ccc(O)cc1O)C(C)(C)CC
inhibition [1]: 80% | inhibition [2]: 86% | IC50 (Tyrosinase): 150 nM | inhibition [3]: 97%

CC(C)(C)OC(=O)CCc1ccc(O)cc1O
IC50 (Tyrosinase): 14900 nM

CC(C)OC(=O)CCc1ccc(O)cc1O
IC50 (Tyrosinase): 70 nM

CCOC(=O)CCc1ccc(O)cc1O
IC50 (Tyrosinase): 220 nM

CCCCCCCCOC(=O)CCc1ccc(O)cc1O
IC50 (Tyrosinase): 700 nM

CC(C)(C)COC(=O)CCc1ccc(O)cc1O
IC50 (Tyrosinase): 180 nM

O=C(O)CCc1ccc(O)cc1O
inhibition [4]: 80% | IC50 (Tyrosinase): 1850 nM
